For one test, the target named is PCBP1–BolA2 complex (Homo sapiens, UniProt Q15365+Q9H3K6). Nature of the test: Co-immunoprecipitation of PCBP1 with BolA2-Flag from HEK293 cell lysates. Particulars: 1 mM DTT as alternative reducing agent instead of 5 mM GSH in IP buffer.
Test [1] addresses T1, PCBP1 KH3 domain (WT) (Homo sapiens, UniProt Q15365). Nature of the test: Fe. It is filed as binding. The following applies: for Kd: read-out: KD of Fe(II) for wild-type KH3.
Target sequence in this assay (Q15365 279-356 limits assumed): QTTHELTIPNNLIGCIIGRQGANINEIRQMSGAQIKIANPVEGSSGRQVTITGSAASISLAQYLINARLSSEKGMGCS
The target in test [2] is PCBP1 KH3 domain C293S variant. The experiment in a line: Fe. It is filed as binding, human. The following applies: read-out: KD of Fe(II) for C293S KH3. In a few lines: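 Fe(II) binding followed as the fall in apo-indicator absorbance (366 nm, shifting toward 325 nm on metal binding). KD from competition; means ± SD, n = 4 independent experiments.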
In a further test the target is BolA2–KH3 complex (Homo sapiens, UniProt Q15365). Nature of the test: biochemical.
The target in test [3] is T2, PCBP1 KH3 domain (Homo sapiens, UniProt Q15365). Particulars: 10 μM Fe(II) versus no iron.
The target in test [4] is T2, PCBP1 KH3 domain. Particulars: 100 μM 35S-GSH.
For test [5], the target named is T2, PCBP1 KH3 domain. Nature of the test: biochemical. Particulars: 200 nM labeled KH3.
Test [6] concerns the target T1, PCBP1 KH3 domain (WT). The following applies: wild-type KH3, 100 μM 35S-GSH, +/- 100 μM FeSO4.
Target sequence in this assay (Q15365 287-356 limits assumed): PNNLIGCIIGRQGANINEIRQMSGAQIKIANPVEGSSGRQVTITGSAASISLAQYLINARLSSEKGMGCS
For test [7] the following is noted: cited from earlier work.

Structures are written as SMILES. Read-outs that look alike come from different tables or passages of the source. Where only a bound is given, the exact number is not on record here.

T2 sequence (Q15365 279-356 limits assumed): as the sequence (Q15365 279-356 limits assumed) above
Sequence of PCBP1–BolA2 complex (Q15365 whole entry, the tested form may be a part): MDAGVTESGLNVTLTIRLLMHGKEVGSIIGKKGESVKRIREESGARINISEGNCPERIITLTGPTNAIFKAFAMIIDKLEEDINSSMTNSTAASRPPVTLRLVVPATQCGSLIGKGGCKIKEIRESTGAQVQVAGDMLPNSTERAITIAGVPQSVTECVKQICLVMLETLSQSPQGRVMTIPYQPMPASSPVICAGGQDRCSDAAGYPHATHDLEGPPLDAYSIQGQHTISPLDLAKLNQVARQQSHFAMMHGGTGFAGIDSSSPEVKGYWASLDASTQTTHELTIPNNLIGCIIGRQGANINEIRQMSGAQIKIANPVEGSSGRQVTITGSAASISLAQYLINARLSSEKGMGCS
Sequence of PCBP1–BolA2 complex (Q9H3K6 whole entry, the tested form may be a part): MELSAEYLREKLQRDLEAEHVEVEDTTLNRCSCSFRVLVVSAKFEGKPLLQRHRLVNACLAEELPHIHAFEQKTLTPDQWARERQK
Sequence of BolA2–KH3 complex (Q15365 279-356): as the sequence (Q15365 279-356 limits assumed) above
Sequence of BolA2–KH3 complex (Q9H3K6 whole entry partner, the tested form may be a part): as the sequence (Q9H3K6 whole entry, the tested form may be a part) above

For the compound `O[C@@H](CS)[C@@H](O)CS` (racemic) [dithiothreitol], the “stabilization of PCBP1–BolA2 complexes” value at PCBP1–BolA2 complex is “did not result in stabilization”.

For `O=S(=O)([O-])[O-].[Fe+2]` [Fe(II), FeSO4], the “fold increase of affinity of KH3 for Fe(II) by GSH” value at PCBP1 KH3 domain (WT) [1] (5 mM GSH versus no GSH) was ~ 5 fold. Also, the Kd is 4.2 ± 0.7 µM at PCBP1 KH3 domain (WT) [1] (0 mM GSH (absence of glutathione)), 0.8 ± 0.1 µM at PCBP1 KH3 domain (WT) [1] (5 mM GSH), 16.4 ± 2.7 µM in [2] (0 mM GSH) and 9.4 ± 1.3 µM in test [2] (5 mM GSH).

In the case of `N[C@@H](CCC(=O)N[C@@H](CS)C(=O)NCC(=O)O)C(=O)O` [GSH, glutathione], the Kd at BolA2–KH3 complex was 86 ± 25 µM; on PCBP1 KH3 domain [5] (KD of GSH for KH3, buffer containing 10 μM Fe(II) (FeSO4)), 80 ± 10 µM; at PCBP1 KH3 domain [5] (apparent KD of GSH for KH3, buffers without iron) it was 390 ± 50 µM. For the same compound, on PCBP1 KH3 domain [3], the “fold higher affinity of GSH for KH3 with iron” value is listed as approximately 5 fold. In addition, the “GSH binding of wild-type KH3 relative to control IPs” value on PCBP1 KH3 domain [4] stood at 5 fold. Besides, the “increase of GSH binding in the presence of Fe(II)” value on PCBP1 KH3 domain (WT) [6] came out at 2 fold.

For `[Mn+2]` [manganese], the “fold lower affinity for GSH than Fe(II)” value in test [7] was more than 100 fold.
